Measurements reported in publication PMC7439261 (ACS Omega, 2020).
pIC50: −log10 of the molar value. In brackets after ≈: the same amount, converted by molar mass.

Tests used:
H. pylori OX.63 = experiment: Broth dilution bioassay MIC/MBC, OX.63; type: cell-based, Helicobacter pylori; settings: Helicobacter pylori; for MIC: OX.63, 48 h, H. pylori OX.63, broth dilution, 48 h; for MBC: OX.63, 72 h
[1] = biological target: H. pylori ATCC 43504 urease (Helicobacter pylori, UniProt P69996); experiment: Urease inhibition, salicylate-hypochlorite method; type: biochemical; settings: for slope ± SE: slope of dose-response curve of percentage of urease inhibition
Chain of H. pylori ATCC 43504 urease (P69996 whole entry): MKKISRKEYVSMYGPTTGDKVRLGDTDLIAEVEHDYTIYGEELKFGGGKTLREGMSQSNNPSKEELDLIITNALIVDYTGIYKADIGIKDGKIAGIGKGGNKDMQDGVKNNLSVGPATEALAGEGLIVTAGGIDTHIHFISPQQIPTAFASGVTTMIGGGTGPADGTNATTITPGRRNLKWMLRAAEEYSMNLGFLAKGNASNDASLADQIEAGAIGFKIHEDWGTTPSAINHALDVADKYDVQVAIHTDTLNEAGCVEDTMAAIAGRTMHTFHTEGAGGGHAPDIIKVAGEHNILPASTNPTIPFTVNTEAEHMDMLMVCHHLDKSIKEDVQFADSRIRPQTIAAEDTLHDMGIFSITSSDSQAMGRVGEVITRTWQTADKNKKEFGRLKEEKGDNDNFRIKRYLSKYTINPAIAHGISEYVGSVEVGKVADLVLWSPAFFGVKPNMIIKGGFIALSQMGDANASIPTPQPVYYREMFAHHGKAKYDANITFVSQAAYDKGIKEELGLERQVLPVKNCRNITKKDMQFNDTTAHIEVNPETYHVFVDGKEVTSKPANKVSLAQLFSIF
Chain of H. pylori ATCC 43504 urease (P14916 whole entry partner): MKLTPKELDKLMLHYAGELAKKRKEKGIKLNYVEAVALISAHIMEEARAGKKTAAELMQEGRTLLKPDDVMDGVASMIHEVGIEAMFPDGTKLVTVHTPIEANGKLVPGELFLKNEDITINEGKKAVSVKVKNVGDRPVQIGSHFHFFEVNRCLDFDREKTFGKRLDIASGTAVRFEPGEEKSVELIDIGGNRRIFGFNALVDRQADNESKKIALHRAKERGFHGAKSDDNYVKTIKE
Procedure, shortened: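 Crude H. pylori ATCC 43504 urease, 0.25 μg (0.04 U), in EDTA–sodium phosphate buffer pH 7.3, was preincubated with test compound at 37 °C for 90 min at 50 rpm. Urea solution (10 mM, as added) was then incubated for 30 min. Ammonia was measured by the salicylate–nitroprusside/alkaline hypochlorite method at 625 nm. Thiourea was the reference inhibitor. IC50 is molar. Triplicates, three independent experiments.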

H. pylori ATCC 51932 = experiment: Broth dilution bioassay MIC/MBC, ATCC 51932; type: cell-based; settings: Helicobacter pylori; for MIC: ATCC51932, 48 h; for MBC: ATCC51932, 72 h
H. pylori OX.22 = experiment: Broth dilution bioassay MIC/MBC, OX.22; type: cell-based; settings: Helicobacter pylori; for MIC: OX.22, 48 h; for MBC: OX.22, 72 h
[2] = Sulforhodamine cytotoxicity assay, MCF7; type: cell-based; settings: human, MCF7 cells
Procedure, shortened: (§1)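 Cells were grown in EMEM with 10% FBS, 2 mM L-glutamine, 20 mM HEPES and antibiotics at 37 °C, 5% CO2. Passages were 4–20 for HeLa, MCF7 and Jurkat, and 2–5 for fibroblasts. Seeding per well for 24 h: HeLa 5×10^3, MCF7 and fibroblast 10^4, Jurkat 5×10^4. Test compound (0–200 mg/L, in DMSO) was added for 48 h. Cells were fixed with cold TCA, stained with 0.2% SRB, solubilised in 10 mM Tris and read at 492 nm. Camptothecin was the positive control. Triplicates, three independent experiments.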

[3] = system: H. pylori ATCC 43504 biofilm formation; experiment: Biofilm formation inhibitory assay; type: cell-based, Helicobacter pylori; settings: at test concentrations (sub-MICs), 48 h
[4] = Sulforhodamine cytotoxicity assay, HeLa; type: cell-based; settings: human, HeLa cells
Procedure, shortened: as §1

H. pylori ATCC 43504 [5] = experiment: Time-killing assay; type: cell-based, Helicobacter pylori
Procedure, shortened: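 H. pylori ATCC 43504 in 10% NBS-supplemented Brucella broth in 96-well plates, by broth microdilution. Inoculum suspension 5×10^6 CFU/mL; DMSO final ≤2.5%. Test compound was used at concentrations from MIC to MBC, alongside an untreated control. Viability was counted by plate colony count at 0, 6, 12, 18, 24, 36 and 48 h.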

H. pylori ATCC 43504 [6] = experiment: Effect on morphology; type: cell-based, Helicobacter pylori
H. pylori OX.67 = experiment: Broth dilution bioassay MIC/MBC, OX.67; type: cell-based, Helicobacter pylori; settings: Helicobacter pylori; for MIC: OX.67, 48 h, H. pylori OX.67, broth dilution, 48 h; for MBC: OX.67, 72 h
[7] = Sulforhodamine cytotoxicity assay, text summary over four cell lines; type: cell-based; settings: human
Procedure, shortened: as §1

[8] = Sulforhodamine cytotoxicity assay, Jurkat; type: cell-based; settings: human, Jurkat cells
Procedure, shortened: as §1

[9] = Sulforhodamine cytotoxicity assay, fibroblast; type: cell-based; settings: human, fibroblast cells derived from human foreskins
Procedure, shortened: as §1

H. pylori ATCC 43504 [10] = experiment: Broth dilution bioassay MIC/MBC, ATCC 43504; type: cell-based; settings: Helicobacter pylori; for MIC: ATCC43504, 48 h; for MBC: ATCC43504, 72 h
[11] = system: test strains of H. pylori; experiment: Broth dilution bioassay MIC/MBC, text summary over test strains; type: cell-based; settings: Helicobacter pylori; for MIC: ATCC51932
H. pylori OX.83 = experiment: Broth dilution bioassay MIC/MBC, OX.83; type: cell-based, Helicobacter pylori; settings: Helicobacter pylori; for MIC: OX.83, 48 h, H. pylori OX.83, broth dilution, 48 h; for MBC: OX.83, 72 h
H. pylori OX.64 = experiment: Broth dilution bioassay MIC/MBC, OX.64; type: cell-based, Helicobacter pylori; settings: Helicobacter pylori; for MIC: OX.64, 48 h, H. pylori OX.64, broth dilution, 48 h; for MBC: OX.64, 72 h

Compound | MIC (H. pylori OX.63) [µg/mL] | MBC (H. pylori OX.63) [µg/mL] | pIC50 [1] | slope ± SE [1] | MIC (H. pylori ATCC 51932) [µg/mL] | MBC (H. pylori ATCC 51932) [µg/mL] | MIC (H. pylori OX.22) [µg/mL] | MBC (H. pylori OX.22) [µg/mL] | CC50 at 48 h [2] [µg/mL] | antibiofilm activity [3] | CC50 at 48 h [4] [µg/mL] | conversion to the coccoid form (H. pylori ATCC 43504 [6]; 500 mg/L) | conversion to the coccoid form (H. pylori ATCC 43504 [6]; 1000 mg/L) [%] | MIC (H. pylori OX.67) [µg/mL] | MBC (H. pylori OX.67) [µg/mL] | CC50 at 48 h [7] [µg/mL] | CC50 at 48 h [8] [µg/mL] | CC50 at 48 h [9] [µg/mL] | MIC (H. pylori ATCC 43504 [10]) [µg/mL] | MBC (H. pylori ATCC 43504 [10]) [µg/mL] | further results
O=c1cc(-c2ccc(O)c(O)c2)oc2cc(O)cc(O)c12 [LUT, luteolin] | 125 (≈ 437 µM) | 1250 (≈ 4370 µM) | 3.40 | 2.16 ± 0.080 | 125 (≈ 437 µM) | 1250 (≈ 4370 µM) | 125 (≈ 437 µM) | 1250 (≈ 4370 µM) | 8.64 (≈ 30.2 µM) | did not show antibiofilm activity | 8.36 (≈ 29.2 µM) | 14.7% | 87.5 | 125 (≈ 437 µM) | 1250 (≈ 4370 µM) | 5.12 to 49.8 (≈ 17.9 to 174 µM) | 5.12 (≈ 17.9 µM) | 49.8 (≈ 174 µM) | 125 (≈ 437 µM) | 1250 (≈ 4370 µM) | reduction of viability (H. pylori ATCC 43504 [5]; four times the MIC, 12 h): ~3 log10; MBC [11]: 1250 µg/mL (≈ 4370 µM); MIC [11]: 125 µg/mL (≈ 437 µM); MIC (H. pylori OX.83): 125 µg/mL (≈ 437 µM); MBC (H. pylori OX.83): 1250 µg/mL (≈ 4370 µM); MIC (H. pylori OX.64): 125 µg/mL (≈ 437 µM); MBC (H. pylori OX.64): 1250 µg/mL (≈ 4370 µM)
CC[C@@]1(O)C(=O)OCc2c1cc1n(c2=O)Cc2cc3ccccc3nc2-1 [camptothecin, reference compound] | – | – | – | – | – | – | – | – | 0.005 (≈ 0.0144 µM) | – | 0.89 (≈ 2.55 µM) | – | – | – | – | 0.005 to 1.57 (≈ 0.0144 to 4.51 µM) | 0.005 (≈ 0.0144 µM) | 1.57 (≈ 4.51 µM) | – | – | –
O=C(O)c1ccc(O)c(O)c1 [PCA, protocatechuic acid] | 250 (≈ 1620 µM) | 1500 (≈ 9730 µM) | 3.31 | 2.00 ± 0.075 | 250 (≈ 1620 µM) | 1500 (≈ 9730 µM) | 250 (≈ 1620 µM) | 1500 (≈ 9730 µM) | > 200 | did not show antibiofilm activity | > 200 | not significantly different from that in the control group | 12 | 250 (≈ 1620 µM) | 1500 (≈ 9730 µM) | > 200 | > 200 | > 200 | 250 (≈ 1620 µM) | 1500 (≈ 9730 µM) | reduction of viability (H. pylori ATCC 43504 [5]; at the MIC, 36 h): ~2 log10; reduction of viability (H. pylori ATCC 43504 [5]; four times the MIC, 48 h): ~6 log10; MIC [11]: 250 µg/mL (≈ 1620 µM); MIC (H. pylori OX.83): 250 µg/mL (≈ 1620 µM); MBC (H. pylori OX.83): 1500 µg/mL (≈ 9730 µM); MIC (H. pylori OX.64): 250 µg/mL (≈ 1620 µM); MBC (H. pylori OX.64): 1500 µg/mL (≈ 9730 µM)
